Assay results as given in ChEMBL document CHEMBL1833887, “Synthesis and evaluation of 7-substituted 4-aminoquinoline analogues for antimalarial activity” (J Med Chem, 2011).
In brackets after ≈: the same amount, converted by molar mass.

Tests used:
[1] = Solubility of the compound at pH 7.4 after 18 hrs by UV spectroscopic analysis; format: physicochemical; conditions: buffer
Summary of the method: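 Kinetic solubility. A 10 mM stock is diluted 1:100 into PBS pH 7.4 and incubated 18 h at room temperature, then filtered; the filtrate is mixed 1:1 with 1-propanol. UV spectrum (250–500 nm) compared by AUC with a 1-propanol/PBS reference. Single experiment in triplicate.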

Plasmodium falciparum [2] = assay: Antimalarial activity against chloroquine-sensitive Plasmodium falciparum 3D7 infected in human erythrocytes assessed as reduction in parasitemia after 72 hrs by spectrophotometry; format: functional, organism-based; conditions: 3D7, 72 h
[3] = Ratio of EC50 for human HepG2 cells to EC50 for Plasmodium falciparum 3D7 infected in human erythrocytes
[4] = Dissociation constant, pKa of the compound; format: physicochemical
Plasmodium falciparum [5] = assay: Antimalarial activity against chloroquine-resistant Plasmodium falciparum K1 infected in human erythrocytes assessed as reduction in parasitemia after 72 hrs by spectrophotometry; format: functional, organism-based; conditions: K1, 72 h
HepG2 = assay: Cytotoxicity against human HepG2 cells assessed as intracellular ATP level after 72 hrs by Celltiter-Glo luminescent assay; format: cell-based; conditions: HepG2, 72 h
Plasmodium falciparum [6] = assay: Ratio of EC50 for chloroquine-resistant Plasmodium falciparum K1 infected in human erythrocytes to EC50 for chloroquine-sensitive Plasmodium falciparum 3D7 infected in human erythrocytes; format: functional
[7] = Permeability of the compound at pH 7.4 after 30 mins by PAMPA; format: ADME; conditions: read-out: permeability
Summary of the method: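 PAMPA at pH 7.4. A 10 mM DMSO stock is diluted into system solution buffer; its UV spectrum serves as reference. Membrane painted with GIT lipid, acceptor chamber holds acceptor solution buffer. Sandwich stirred for 30 min, aqueous boundary layer set to 40. Donor and acceptor UV spectra read at 250–500 nm. Permeability coefficient from the AUCs of reference, donor and acceptor. Single experiment in triplicate.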

[8] = Ratio of EC50 for human HepG2 cells to EC50 for Plasmodium falciparum K1 infected in human erythrocytes

Row | Compound | solubility at 18 h [1] [µM] | EC50 (Plasmodium falciparum [2]) [µM] | Ratio EC50 [3] | pKa [4] | EC50 (Plasmodium falciparum [5]) [µM] | EC50 (HepG2) [µM] | Ratio EC50 (Plasmodium falciparum [6]) | Papp at 0.5 h [7] [×10⁻⁶ cm/s] | Ratio EC50 [8]
1 | COc1ccc(F)cc1CNCCCNc1ccnc2cc(Oc3ccc(C(C)(C)C)cc3)ccc12 | 14.5 (≈ 7.07 µg/mL) | 0.106 | 68 | 9.28 | 2.78 | 7.2 | 26.2 | 317 | 3
2 | COc1cccc(Oc2ccc3c(NCCCNCc4cccc(OC)c4O)ccnc3c2)c1 | 14.5 (≈ 6.66 µg/mL) | 0.072 | 74 | 9.28 | 3.03 | 5.3 | 42 | 317 | 2
3 | COc1cccc(CNCCCNc2ccnc3cc(Oc4ccc(F)cc4)ccc23)c1O | 14.5 (≈ 6.49 µg/mL) | 0.011 | 990 | 9.28 | 3.13 | 11 | 282.2 | 317 | 4
4 | CN(C)c1cccc(Oc2ccc3c(NCCCNCc4ccc5c(c4)OCO5)ccnc3c2)c1 | 14.5 (≈ 6.82 µg/mL) | 1.36 | 12 | 9.28 | 3.93 | 16 | 2.9 | 317 | 4
5 | CC(C)(C)c1ccc(Oc2ccc3c(NCCCNCc4ccco4)ccnc3c2)cc1 | 14.5 (≈ 6.23 µg/mL) | 1.11 | 3 | 9.28 | 4.81 | 3.1 | 4.3 | 317 | 1
6 | COc1ccccc1Oc1ccc2c(NCCCNCc3cccc(OC)c3O)ccnc2c1 | 14.5 (≈ 6.66 µg/mL) | 0.009 | 1227 | 9.28 | 5.7 | 11.2 | 626.4 | 317 | 2
7 | c1ccc(Oc2ccc3c(NCCCNCc4ccco4)ccnc3c2)cc1 | 14.5 (≈ 5.42 µg/mL) | 0.314 | 48 | 9.28 | 5.97 | 15.2 | 19 | 317 | 3
8 | COc1ccc(-c2ccc3c(NCCCNCc4ccco4)ccnc3c2)cc1 | 32 (≈ 12.4 µg/mL) | 0.011 | 565.7 | 9.47 | 0.023 | 6 | 2.2 | 237 | 261.9
9 | COc1ccc(F)cc1CNCCCNc1ccnc2cc(Cc3ccc4c(c3)OCO4)ccc12 | 32 (≈ 15.2 µg/mL) | 0.031 | 194.7 | 9.47 | 0.024 | 6.04 | 0.8 | 237 | 255.8
